Values joined by “and” are separate entries in the source; they are usually repeats but may differ in a detail not shown here. Equal entries are not always repeated.
Key:
U2OS = test: Multiplex assay against U2OS; format: toxicity, cell-based; details: human
In short: (§1)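 Tubulin, mitochondrial-mass and membrane-permeability phenotypes are per cents of healthy-nucleus cells. Cells were gated by CellPathfinder machine learning into Hoechst high-intensity objects or normal cells, normal cells into healthy, pyknosed or fragmented nuclei, and pyknosed cells into mitotic or apoptotic. Before that, live cells stained at seeding with Hoechst33342, BioTracker Green Microtubule Cytoskeleton Dye, MitoTracker Red and Annexin V Alexa Fluor 680 were imaged on a CQ1 microscope at 37°C and 5% CO2 after compound addition.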

Fibroblast = test: Multiplex assay against human fibroblast; format: toxicity, cell-based; in short: as §1
[1] = 12 h, 1 µM, compound concentration 1 uM
[2] = 12 h, 10 µM, compound concentration 10 uM
[3] = 24 h, 1 µM, compound concentration 1 uM
[4] = 24 h, 10 µM, compound concentration 10 uM
[5] = 48 h, 1 µM, compound concentration 1 uM
[6] = 48 h, 10 µM, compound concentration 10 uM

## O=C(Nc1ccccc1Cl)c1cnc2ccc(C3CCNCC3)cn12.O=C(O)C(=O)O
U2OS; [1]
  Population Apoptotic (%): 34.62% and 26.09%
  Population Fragmented Nuclei (%): 1.77% and 0.57%
  Population Healthy Nuclei (%): 86.73% and 86.21%
  Population Hoechst High Intensity Objects (%): 0%
  Population Membrane Permeable-Phenotype (%): 0.77% and 5.33%
  Population Mitochondria Different-Phenotype (%): 0% and 4%
  Population Mitotic Cells (%): 65.38% and 73.91%
  Population Normal (%): 100%
  Population Pyknosed Nuclei (%): 11.5% and 13.22%
  Population Tubulin-Different-Phenotype (%): 0.26% and 0.67%
  Total Cell Count: 452 and 174
U2OS; [2]
  Population Apoptotic (%): 36.51% and 44.74%
  Population Fragmented Nuclei (%): 2.48% and 4.95%
  Population Healthy Nuclei (%): 81.93% and 76.24%
  Population Hoechst High Intensity Objects (%): 0%
  Population Membrane Permeable-Phenotype (%): 2.42% and 7.79%
  Population Mitochondria Different-Phenotype (%): 0% and 9.09%
  Population Mitotic Cells (%): 63.49% and 55.26%
  Population Normal (%): 100%
  Population Pyknosed Nuclei (%): 15.59% and 18.81%
  Population Tubulin-Different-Phenotype (%): 5.14% and 3.25%
  Total Cell Count: 404 and 202
U2OS; [3]
  Population Apoptotic (%): 38.71% and 50%
  Population Fragmented Nuclei (%): 2.92% and 3.06%
  Population Healthy Nuclei (%): 81.98% and 83.84%
  Population Hoechst High Intensity Objects (%): 0%
  Population Membrane Permeable-Phenotype (%): 0.79% and 4.17%
  Population Mitochondria Different-Phenotype (%): 0% and 3.12%
  Population Mitotic Cells (%): 61.29% and 50%
  Population Normal (%): 100%
  Population Pyknosed Nuclei (%): 15.1% and 13.1%
  Population Tubulin-Different-Phenotype (%): 0.59% and 1.56%
  Total Cell Count: 616 and 229
U2OS; [4]
  Population Apoptotic (%): 50% and 42.31%
  Population Fragmented Nuclei (%): 3.44% and 5.18%
  Population Healthy Nuclei (%): 75.51% and 63.75%
  Population Hoechst High Intensity Objects (%): 0.2% and 0.4%
  Population Membrane Permeable-Phenotype (%): 2.14% and 8.12%
  Population Mitochondria Different-Phenotype (%): 0.8% and 10.62%
  Population Mitotic Cells (%): 50% and 57.69%
  Population Normal (%): 99.8% and 99.6%
  Population Pyknosed Nuclei (%): 21.05% and 31.08%
  Population Tubulin-Different-Phenotype (%): 4.02% and 2.5%
  Total Cell Count: 495 and 252
U2OS; [5]
  Population Apoptotic (%): 50.86% and 56.25%
  Population Fragmented Nuclei (%): 4.49% and 3.81%
  Population Healthy Nuclei (%): 84.2% and 83.11%
  Population Hoechst High Intensity Objects (%): 0% and 0.27%
  Population Membrane Permeable-Phenotype (%): 2.09% and 5.57%
  Population Mitochondria Different-Phenotype (%): 0% and 0.98%
  Population Mitotic Cells (%): 49.14% and 43.75%
  Population Normal (%): 100% and 99.73%
  Population Pyknosed Nuclei (%): 11.32% and 13.08%
  Population Tubulin-Different-Phenotype (%): 0.93% and 2.3%
  Total Cell Count: 1025 and 368
U2OS; [6]
  Population Apoptotic (%): 54.92% and 58.04%
  Population Fragmented Nuclei (%): 4.59% and 4.38%
  Population Healthy Nuclei (%): 68.57% and 60.62%
  Population Hoechst High Intensity Objects (%): 0.96% and 0%
  Population Membrane Permeable-Phenotype (%): 5.07% and 11.34%
  Population Mitochondria Different-Phenotype (%): 0.81% and 4.64%
  Population Mitotic Cells (%): 45.08% and 41.96%
  Population Normal (%): 99.04% and 100%
  Population Pyknosed Nuclei (%): 26.84% and 35%
  Population Tubulin-Different-Phenotype (%): 3.45% and 9.28%
  Total Cell Count: 726 and 320
Fibroblast; [1]
  Population Fragmented Nuclei (%): 12.96% and 7.79%
  Population Healthy Nuclei (%): 60.19% and 75.41%
  Population Hoechst High Intensity Objects (%): 0%
  Population Membrane Permeable-Phenotype (%): 1.54% and 2.72%
  Population Mitochondria Different-Phenotype (%): 7.69% and 10.87%
  Population Mitotic Cells (%): 93.1% and 73.17%
  Population Normal (%): 100%
  Population Pyknosed Nuclei (%): 26.85% and 16.8%
  Population Tubulin-Different-Phenotype (%): 17.69% and 23.91%
  Total Cell Count: 216 and 244
Fibroblast; [2]
  Population Apoptotic (%): 16.33% and 20.48%
  Population Healthy Nuclei (%): 62.09% and 63.64%
  Population Hoechst High Intensity Objects (%): 0% and 0.43%
  Population Membrane Permeable-Phenotype (%): 4.42% and 7.48%
  Population Mitochondria Different-Phenotype (%): 17.7% and 21.09%
  Population Mitotic Cells (%): 83.67% and 79.52%
  Population Normal (%): 100% and 99.57%
  Population Pyknosed Nuclei (%): 26.92% and 35.93%
  Population Tubulin-Different-Phenotype (%): 40.71% and 57.82%
  Total Cell Count: 182 and 232
Fibroblast; [3]
  Population Apoptotic (%): 14.29% and 25.71%
  Population Fragmented Nuclei (%): 11.52% and 3.52%
  Population Healthy Nuclei (%): 72.35% and 81.06%
  Population Hoechst High Intensity Objects (%): 0%
  Population Membrane Permeable-Phenotype (%): 4.46% and 3.8%
  Population Mitochondria Different-Phenotype (%): 8.92% and 15.22%

Source: ChEMBL document CHEMBL5724801, “EUbOPEN Chemogenomics Library - Multiplex” (2024)
